Assay results: ChEMBL document CHEMBL3526090, “Pharmacokinetic mechanism involved in the prolonged high retention of laninamivir in mouse respiratory tissues after intranasal administration of its prodrug laninamivir octanoate” (Drug Metab Dispos, 2013); call rule not given here
In brackets after ≈: the same amount, converted by molar mass.

How the values were obtained:
[1] = Aqueous solubility of the compound; format: physicochemical; settings: buffer
[2] = Tmax in BALB/cAnNCrlCrlj mouse lung at 0.5 umol/kg administered intranasally; format: ADME; settings: inhaled or intranasal
Summary of the method: (§1)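 Female BALB/c mice (7 weeks old) received a single intranasal dose of 0.5 μmol/kg at 2.5 ml/kg, with N=3–4 per time point up to 24 h. Plasma, BAL fluid (3 × 1 ml PBS pH 7.4) and lung homogenate were taken, and AEBSF was added to a final 5 mM. LO and laninamivir were measured by LC-MS/MS. ELF levels were corrected using the urea ratio between plasma and BAL. Non-compartmental analysis on mean concentrations gave Cmax/Tmax by observation, t1/2 from ≥3 terminal log points, and AUClast by the trapezoidal method.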

[3] = Prodrug activation in primary cultured BALB/c mouse airway epithelial cells assessed as formation of laninamivir measured at 50 uM measured at 24 hrs by LC-MS/MS analysis; format: cell-based; settings: epithelial cell
Summary of the method: (§2)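 Confluent primary BALB/c airway epithelial cells were loaded with 50 μM LO for 60 min and then washed. They were then incubated in drug-free medium at 37°C for up to 24 h, with the medium fully replaced at each sampling point. Cells were washed with ice-cold PBS and lysed. LO and laninamivir in medium and cells were measured by LC-MS/MS and normalized to Lowry protein, in triplicate. Release and hydrolysis rate constants were obtained by first-order compartmental modelling.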

[4] = AUClast in BALB/cAnNCrlCrlj mouse plasma at 0.5 umol/kg administered intranasally; format: ADME, cell-free; parameters: dose 0.5 umol/kg, time 0 - last, route nasal; settings: inhaled or intranasal; summary of the method: as §1
[5] = Drug uptake in BALB/cAnNCrlCrlj mouse epithelial lining fluid at 0.5 umol/kg administered intranasally measured at 4 hrs by LC-MS/MS analysis; format: ADME, tissue-based; settings: inhaled or intranasal, read-out: Drug uptake
Summary of the method: (§3)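 Female BALB/c mice were dosed intranasally at 0.5 μmol/kg (2.5 ml/kg), N=3–4 per time point. At each sampling time, blood was taken by cardiac puncture, BAL was done with 3 × 1 ml PBS, and lungs were homogenized in 50% acetonitrile. LO and laninamivir were quantified by LC-MS/MS, calibrated over 1–100 ng/ml and 0.5–100 ng/ml respectively. ELF concentration was calculated as CBAL × (urea in plasma / urea in BAL).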

[6] = test system: Lung; assay: AUClast in BALB/cAnNCrlCrlj mouse lung at 0.5 umol/kg administered intranasally; format: ADME; settings: in vivo, inhaled_or_intranasal; summary of the method: as §1
[7] = Cmax in BALB/cAnNCrlCrlj mouse epithelial lining fluid at 0.5 umol/kg administered intranasally; format: ADME, tissue-based; parameters: dose 0.5 umol/kg, route nasal; settings: inhaled or intranasal; summary of the method: as §1
[8] = Cmax in BALB/cAnNCrlCrlj mouse plasma at 0.5 umol/kg administered intranasally; format: ADME, cell-free; parameters: dose 0.5 umol/kg, route nasal; settings: inhaled or intranasal; summary of the method: as §1
[9] = Tmax in BALB/cAnNCrlCrlj mouse plasma at 0.5 umol/kg administered intranasally; format: ADME, cell-free; settings: inhaled or intranasal; summary of the method: as §1
[10] = test system: Lung; assay: Cmax in BALB/cAnNCrlCrlj mouse lung at 0.5 umol/kg administered intranasally; format: ADME; parameters: dose 0.5 umol/kg, route nasal; settings: in vivo, inhaled_or_intranasal; summary of the method: as §1
[11] = Elimination half life in BALB/cAnNCrlCrlj mouse epithelial lining fluid at 0.5 umol/kg administered intranasally; format: ADME, tissue-based; summary of the method: as §1
[12] = Prodrug activation in primary cultured BALB/c mouse airway epithelial cells assessed as formation of laninamivir at 50 uM measured up to 60 to 90 mins by LC-MS/MS analysis; format: cell-based; settings: epithelial cell
Summary of the method: (§4)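 Primary airway epithelial cells from BALB/c mice were obtained by collagenase digestion and negative immunomagnetic selection, then grown to confluence on collagen I. Cells were pre-incubated 30 min in serum-free F-12K. For the time course they were exposed to 50 μM LO for up to 120 min; for concentration dependence, to 10–1000 μM LO for 60 min, at 37°C. After ice-cold PBS washes and Triton lysis, intracellular LO and laninamivir were measured by LC-MS/MS and normalized to Lowry protein, in triplicate.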

[13] = Lipophilicity, log D of the compound at pH 7.4; format: physicochemical; settings: buffer
[14] = Prodrug activation in primary cultured BALB/c mouse airway epithelial cells assessed as formation of laninamivir measured at 60 mins by LC-MS/MS analysis; format: cell-based; settings: epithelial cell, 1 h; summary of the method: as §4
[15] = test system: Lung; assay: (§5) Elimination half life in BALB/cAnNCrlCrlj mouse lung at 0.5 umol/kg administered intranasally; format: ADME, tissue-based; settings: in vivo, inhaled_or_intranasal; summary of the method: as §1
[16] = Drug uptake in primary cultured BALB/c mouse airway epithelial cells at 50 uM measured up to 90 mins by LC-MS/MS analysis; format: ADME, cell-based; settings: epithelial cell; summary of the method: as §4
[17] = AUClast in BALB/cAnNCrlCrlj mouse epithelial lining fluid at 0.5 umol/kg administered intranasally; format: ADME, tissue-based; parameters: dose 0.5 umol/kg, route nasal, time 0 - last; settings: inhaled or intranasal; summary of the method: as §1
[18] = Tmax in BALB/cAnNCrlCrlj mouse epithelial lining fluid at 0.5 umol/kg administered intranasally; format: ADME, tissue-based; settings: inhaled or intranasal; summary of the method: as §1
[19] = Elimination half life in BALB/cAnNCrlCrlj mouse plasma at 0.5 umol/kg administered intranasally; format: ADME, cell-free; settings: inhaled or intranasal, read-out: beta t1/2 (converted); summary of the method: as §1
[20] = Tmax in BALB/cAnNCrlCrlj mouse epithelial lining fluid treated with laninamivir octanoate at 0.5 umol/kg administered intranasally; format: ADME, tissue-based; settings: inhaled or intranasal; summary of the method: as §1
[21] = Cmax in BALB/cAnNCrlCrlj mouse plasma treated with laninamivir octanoate at 0.5 umol/kg administered intranasally; format: ADME, cell-free; parameters: dose 0.5 umol/kg, route nasal; settings: inhaled or intranasal; summary of the method: as §1
[22] = Elimination half life in BALB/cAnNCrlCrlj mouse lung treated with laninamivir octanoate at 0.5 umol/kg administered intranasally; format: ADME, tissue-based; settings: inhaled or intranasal, read-out: beta t1/2 (converted); summary of the method: as §1
[23] = Elimination half life in BALB/cAnNCrlCrlj mouse plasma treated with laninamivir octanoate at 0.5 umol/kg administered intranasally; format: ADME, cell-free; settings: inhaled or intranasal, read-out: beta t1/2 (converted); summary of the method: as §1
[24] = Drug uptake in BALB/cAnNCrlCrlj mouse epithelial lining fluid treated with laninamivir octanoate at 0.5 umol/kg administered intranasally measured at 4 hrs by LC-MS/MS analysis; format: ADME; settings: inhaled or intranasal, read-out: Drug uptake; summary of the method: as §3
[25] = test system: Lung; assay: AUClast in BALB/cAnNCrlCrlj mouse lung treated with laninamivir octanoate at 0.5 umol/kg administered intranasally; format: ADME; settings: in vivo, inhaled_or_intranasal; summary of the method: as §1
[26] = test system: Plasma; assay: Drug uptake in BALB/cAnNCrlCrlj mouse plasma at 0.5 umol/kg administered intranasally measured after 8 hrs by LC-MS/MS analysis; format: ADME, cell-free; settings: inhaled_or_intranasal; summary of the method: as §3
[27] = Tmax in BALB/cAnNCrlCrlj mouse lung treated with laninamivir octanoate at 0.5 umol/kg administered intranasally; format: ADME; settings: inhaled or intranasal; summary of the method: as §1
[28] = Drug uptake in BALB/cAnNCrlCrlj mouse epithelial lining fluid treated with laninamivir octanoate at 0.5 umol/kg administered intranasally measured at 24 hrs by LC-MS/MS analysis; format: ADME, tissue-based; settings: inhaled or intranasal, read-out: Drug uptake; summary of the method: as §3
[29] = test system: Lung; assay: Drug concentration in BALB/cAnNCrlCrlj mouse lung treated with laninamivir octanoate at 0.5 umol/kg administered intranasally measured at 24 hrs; settings: in vivo, inhaled_or_intranasal
[30] = Tmax in BALB/cAnNCrlCrlj mouse plasma treated with laninamivir octanoate at 0.5 umol/kg administered intranasally; format: ADME, cell-free; settings: inhaled or intranasal; summary of the method: as §1
[31] = Drug level in primary cultured BALB/c mouse airway epithelial cells treated with laninamivir octanoate at 50 uM measured at 24 hrs by LC-MS/MS analysis; format: ADME, cell-based; settings: epithelial cell; summary of the method: as §2
[32] = Elimination half life in BALB/cAnNCrlCrlj mouse epithelial lining fluid treated with laninamivir octanoate at 0.5 umol/kg administered intranasally; format: ADME; settings: inhaled or intranasal, read-out: beta t1/2 (converted); summary of the method: as §1
[33] = as §5; format: ADME, tissue-based; settings: BALB/cAnNCrlCrlj, lung, inhaled or intranasal, 0.5 umol/kg, read-out: beta t1/2 (converted); summary of the method: as §1
[34] = Drug level in primary cultured BALB/c mouse airway epithelial cells treated with laninamivir octanoate at 50 uM measured up 60 to 90 mins by LC-MS/MS analysis; format: ADME, cell-based; settings: epithelial cell; summary of the method: as §4
[35] = Elimination half life in human treated with laninamivir octanoate administered intranasally; format: ADME, organism-based; settings: in vivo, inhaled or intranasal, read-out: beta t1/2 (converted)
[36] = Cmax in BALB/cAnNCrlCrlj mouse epithelial lining fluid treated with laninamivir octanoate at 0.5 umol/kg administered intranasally; format: ADME; parameters: dose 0.5 umol/kg, route nasal; settings: inhaled or intranasal; summary of the method: as §1
[37] = AUClast in BALB/cAnNCrlCrlj mouse epithelial lining fluid treated with laninamivir octanoate at 0.5 umol/kg administered intranasally; format: ADME, tissue-based; parameters: dose 0.5 umol/kg, time 0 - last, route nasal; settings: inhaled or intranasal; summary of the method: as §1
[38] = Tmax in human treated with laninamivir octanoate at 40 mg administered intranasally; format: ADME, organism-based; settings: in vivo, inhaled or intranasal
[39] = test system: Lung; assay: Cmax in BALB/cAnNCrlCrlj mouse lung treated with laninamivir octanoate at 0.5 umol/kg administered intranasally; format: ADME; parameters: dose 0.5 umol/kg, route nasal; settings: in vivo, inhaled_or_intranasal; summary of the method: as §1
[40] = test system: Lung; assay: Drug uptake in BALB/cAnNCrlCrlj mouse lung at 0.5 umol/kg administered intranasally measured at 24 hrs by LC-MS/MS analysis; format: ADME, tissue-based; settings: in vivo, inhaled_or_intranasal; summary of the method: as §3
[41] = AUClast in BALB/cAnNCrlCrlj mouse plasma treated with laninamivir octanoate at 0.5 umol/kg administered intranasally; format: ADME, cell-free; parameters: dose 0.5 umol/kg, time 0 - last, route nasal; settings: inhaled or intranasal; summary of the method: as §1

Structure (SMILES): CCCCCCCC(=O)OC[C@@H](O)[C@@H](OC)[C@@H]1OC(C(=O)O)=C[C@H](NC(=N)N)[C@H]1NC(C)=O [LANINAMIVIR OCTANOATE]
- solubility [1]: 1270 µM (≈ 600 µg/mL)
- Tmax [2]: 0.5 h
- Drug metabolism [3]: metabolite_detected
- AUC(0-t) [4]: 0.323 µM·h
- concentration at 4 h [5]: 348 nM
- AUClast [6]: 4480 pmol·h/g
- Cmax [7]: 20400 nM
- Cmax [8]: 242 nM
- Tmax [9]: 0.5 h
- Cmax [10]: 1760 pmol/g
- beta t1/2 ([11]; in vivo, inhaled_or_intranasal): 1.1 h
- Drug metabolism [12]: metabolite_detected
- logD [13]: -0.01
- Drug metabolism [14]: Dose-dependent effect
- beta t1/2 [15]: 1.3 h
- Drug uptake [16]: Active
- AUC(0-t) [17]: 23.6 µM·h
- Tmax [18]: 1.98 min
- half-life [19]: 0.6 h

Structure (SMILES): CO[C@@H]([C@@H]1OC(C(=O)O)=C[C@H](NC(=N)N)[C@H]1NC(C)=O)[C@H](O)CO [LANINAMIVIR]
- Tmax [20]: 1 h
- Cmax [21]: 181 nM
- half-life [22]: 30.9 h
- Tmax [2]: 0.25 h
- half-life [23]: 13.1 h
- AUC(0-t) [4]: 0.782 µM·h
- concentration at 4 h [5]: 51.3 nM
- concentration at 4 h [24]: 1150 nM
- AUClast [6]: 9890 pmol·h/g
- AUClast [25]: 75800 pmol·h/g
- Drug uptake [26]: Not Active
- Tmax [27]: 6 h
- Cmax [7]: 19900 nM
- concentration at 24 h [28]: 842 nM
- concentration at 24 h [29]: 2680 pmol/g
- Cmax [8]: 478 nM
- Tmax [9]: 0.5 h
- Cmax [10]: 1020 pmol/g
- half-life ([11]; BALB/cAnNCrlCrlj, epithelial lining fluid, inhaled or intranasal, 0.5 umol/kg, read-out: beta t1/2 (converted)): 25.4 h
- logD [13]: -2.18
- Tmax [30]: 1 h
- Drug metabolism [31]: metabolite_detected
- half-life [32]: 25.1 h
- half-life [33]: 25 h
- Drug metabolism [34]: metabolite_detected
- half-life [35]: 72 h
- AUC(0-t) [17]: 19.6 µM·h
- Tmax [18]: 1.98 min
- Cmax [36]: 1520 nM
- AUC(0-t) [37]: 26.5 µM·h
- Tmax [38]: 4 h
- Cmax [39]: 4350 pmol/g
- Drug uptake [40]: 282 pmol/g
- AUC(0-t) [41]: 0.445 µM·h
